Assay outcomes (PubChem)
Hits are enriched below; roughly 12% of the tested compounds scored in any of these assays.
L major viab: Leishmania major promastigote growth inhibition; inhibition, % at 10 µM; hit rate 9% among 200,000; Leishmania major promastigotes, resazurin fluorescence viability; in the data active means inhibition above about 50%;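 further: promastigotes grown with compound for 44 hours at 28 °C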
CHOP inhibitor: blocks CHOP induction under ER stress. CHO-K1 CHOP-promoter luciferase, tunicamycin-induced, 15-18 h. inhibition, % at 10 µM. hit rate 3.8% among 220,000. AID 2732;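 active means compounds that reduced the stress-induced luciferase reporter signal by more than about 70% of percent inhibition, limit read from the data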;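 further: 0% = tunicamycin plus vehicle and 100% = wells without tunicamycin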
Autophagy mod: autophagy modulation, high-content screen. MEF GFP-LC3 puncta imaging; test concentration mostly 10 µM. calls only at 10 µM (by protocol). hit rate 0.98% among 190,000. AID 463193;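 active means percentage of spot-positive cells more than 3 SD above its plate mean, without a fluorescence outlier flag or 80% toxicity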;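 further: spot-positive cell cutoff set from DMSO-treated cells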
bCat nuc transl: modulators of beta-catenin nuclear translocation. HeLa beta-catenin nuclear translocation, immunofluorescence imaging. nuclear translocation activity, % at 5 µM. hit rate 0.3% among 190,000. AID 1665;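 active means nuclear translocation activity above 50% at 5 µM, with a well cell count of 50 or more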;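 further: per-cell ratio of nuclear to cytoplasmic median beta-catenin stain intensity; plate controls were DMSO negative control for no effect and GSK-3 inhibitor IX positive control for full effect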
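Read-out: Nuclear/cytoplasmic beta-catenin signal ratio, % activation | Assay system: Human HeLa cell line | Times: 24 h compound exposure at 37°C, 5% CO2 | Signal: Fluorescence imaging of beta-catenin antibody stain plus DAPI | Dosing: 5 µM primary, 0.02–20 µM confirmation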
MT stabilizer: microtubule stabilizers in HeLa cells. HeLa tubulin immunostaining HCS, 24 h; share of cells brighter than vehicle mean+2SD. % tubulin-high responders, % at 10 µM. hit rate 0.83% among 200,000. AID 2205;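 active means plate Z-score above 3 for both tubulin-high and condensed-nucleus cell shares, with cell loss under 80%, at 10 µM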;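 further: anti alpha tubulin signal scored within the nucleus-defined area of each cell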
Dynein cargo inh: dynein cargo transport inhibition; 3617.4 mouse cells, GR-EGFP nuclear translocation imaging; test concentration mostly 20 µM; stimulated with dexamethasone, 1 µM; active compounds read low; z-score, hits read low; hit rate 0.47% among 220,000;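 active means plate z-score of nuclear minus cytoplasmic receptor signal below a set negative limit, without overly bright fluorescence or cell loss, cut at about -3.5 in these data, passing the limit was not always enough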;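 further: z-score of nuclear minus cytoplasmic ring GR-EGFP intensity difference per well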
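medium = tetracycline-free induction medium containing charcoal-stripped FBS | probe or stimulus = dexamethasone, 1.0 µM final | timing = 48 h induction, then 1 h compound, then 30 min agonist, 37 °C | detection = automated 10x imaging of fixed Hoechst-stained cells | read-out basis = nuclear versus cytoplasmic GR-EGFP signal, averaged per well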
* marks the source's active call; other numbers are inactive results.

What do the screens show for `Cc1ccc(C(=O)Nc2nc(-c3ccccn3)cs2)o1`?
CHOP inhibitor: 30; bCat nuc transl: -4; Dynein cargo inh: -1.3

How did O=C(Nc1nc(-c2ccc(F)c(F)c2)cs1)c1cc([N+](=O)[O-])ccc1N1CCOCC1 do in these assays?
L major viab: -1; CHOP inhibitor: 28; Autophagy mod: inactive; bCat nuc transl: -3; MT stabilizer: 3; Dynein cargo inh: 0.22

What do the screens show for `CC(C)[C@H](NC(=O)c1ccccc1Cl)C(=O)Nc1nc(-c2ccccn2)cs1`?
L major viab: 99*; CHOP inhibitor: 33; Autophagy mod: inactive; bCat nuc transl: 1; MT stabilizer: 3; Dynein cargo inh: -0.62

What do the screens show for `CCCCOC(=O)Nc1ccccc1C(N)=O`?
L major viab: -9; CHOP inhibitor: 24; Autophagy mod: inactive; bCat nuc transl: -8; MT stabilizer: 2; Dynein cargo inh: 0.095

What do the screens show for `COc1ccc(S(=O)(=O)Nc2cc3c4c(oc3c3ccccc23)CCCC4=O)cc1`?
L major viab: 19; CHOP inhibitor: 41; Autophagy mod: inactive; bCat nuc transl: -1; MT stabilizer: 25*; Dynein cargo inh: -0.37

How did Cc1ccc(C(C(=O)NC2CCCCC2)N(Cc2ccco2)C(=O)Cc2c[nH]c3ccccc23)o1 (centres undefined) do in these assays?
L major viab: 42; CHOP inhibitor: 87*; Autophagy mod: inactive; bCat nuc transl: -1; MT stabilizer: 1; Dynein cargo inh: -0.33

What do the screens show for `Cc1cc(C(=O)C(C)OC(=O)C2=NNC(=O)CC2)c(C)n1-c1ccc(OC(F)F)cc1` (centres undefined)?
L major viab: 99*; CHOP inhibitor: 14; Autophagy mod: inactive; bCat nuc transl: -2; MT stabilizer: 2; Dynein cargo inh: -0.23

What do the screens show for `O=C(c1cc2nc(-c3cccs3)cc(C(F)(F)F)n2n1)N1CCCc2ccccc21`?
L major viab: 21; CHOP inhibitor: -27; Autophagy mod: inactive; bCat nuc transl: 1; MT stabilizer: 2; Dynein cargo inh: -0.31

How did COc1ccc(CSCC(=O)N/N=C/c2ccccc2O)cc1 do in these assays?
L major viab: 68*; CHOP inhibitor: 36; Autophagy mod: active; bCat nuc transl: 0; MT stabilizer: 3; Dynein cargo inh: 1.9

Results for c1ccc(-c2cn3nc(-c4ccccc4)c(-c4ccccc4)nc3n2)cc1 ?
L major viab: 10; CHOP inhibitor: -5; Autophagy mod: active; bCat nuc transl: 0; MT stabilizer: 1; Dynein cargo inh: -0.36

How did Cc1nn(-c2ccccc2)c2sc(C(=O)NC3CC3)cc12 do in these assays?
L major viab: 5; CHOP inhibitor: -1; Autophagy mod: inactive; bCat nuc transl: 1; MT stabilizer: 4; Dynein cargo inh: 0.29

What do the screens show for `Cc1ccccc1NS(=O)(=O)c1cc(C(=O)NCCC2=CCCCC2)ccc1C`?
L major viab: 31; CHOP inhibitor: 40; Autophagy mod: inactive; bCat nuc transl: 1; MT stabilizer: 3; Dynein cargo inh: -0.48

Results for Cc1cccc(CNc2ncc(-c3cccc([N+](=O)[O-])c3)n2C)c1 ?
L major viab: 17; CHOP inhibitor: -7; Autophagy mod: inactive; bCat nuc transl: 0; MT stabilizer: 2; Dynein cargo inh: -0.17

What do the screens show for `N#Cc1nc(-c2ccc(F)cc2)oc1NCc1ccccc1`?
L major viab: 0; CHOP inhibitor: 82*; Autophagy mod: inactive; MT stabilizer: 3; Dynein cargo inh: 1.5

Results for CCN(CC)c1ccc(N=Cc2ccccc2[N+](=O)[O-])cc1 ?
L major viab: 12; CHOP inhibitor: 50; Autophagy mod: inactive; MT stabilizer: 3; Dynein cargo inh: 0.35

How did CCCC1(C)Nc2ccccc2-c2nc3ccccc3n21 (centres undefined) do in these assays?
L major viab: 85*; CHOP inhibitor: -24; Autophagy mod: inactive; bCat nuc transl: 1; MT stabilizer: 3; Dynein cargo inh: -0.58

What do the screens show for `O=[N+]([O-])c1ccc2ccn(C3OCC(O)C(O)C3O)c2c1` (centres undefined)?
L major viab: -4; CHOP inhibitor: 8; Autophagy mod: inactive; bCat nuc transl: 1; MT stabilizer: 2; Dynein cargo inh: -0.38

What do the screens show for `CCCn1c(=N)c(C(=O)NC2CCCC2)cc2c(=O)n3cccc(C)c3nc21`?
L major viab: 58*; CHOP inhibitor: -23; Autophagy mod: inactive; bCat nuc transl: -2; MT stabilizer: 4; Dynein cargo inh: -0.67

How did CCOc1ccc(CN2CCN(CC3=Cc4cccc(OC)c4OC3)CC2CCO)cc1 (centres undefined) do in these assays?
L major viab: 78*; CHOP inhibitor: 8; Autophagy mod: inactive; bCat nuc transl: 1; MT stabilizer: 3; Dynein cargo inh: -0.013

What do the screens show for `CCOc1ccc(-c2csc(NNC3=NCCCCC3)n2)cc1`?
L major viab: 17; CHOP inhibitor: 75*; Autophagy mod: inactive; bCat nuc transl: 0; MT stabilizer: 4; Dynein cargo inh: 0.45

What do the screens show for `C/C=C/c1ccc(OCCOc2cc(C=O)ccc2OC)c(OC)c1`?
L major viab: 85*; CHOP inhibitor: 18; Autophagy mod: inactive; bCat nuc transl: 0; MT stabilizer: 8; Dynein cargo inh: 1.3

What do the screens show for `CCc1cccc(CC)c1NC(=O)CSc1nc2ccc(N3C(=O)C4C(C3=O)[C@H]3C=C[C@@H]4C3)cc2s1` (some centres undefined)?
L major viab: 2; CHOP inhibitor: 14; Autophagy mod: inactive; bCat nuc transl: 1; MT stabilizer: 9; Dynein cargo inh: 0.11

What do the screens show for `CCOC(=O)N1CCN(C(=O)COc2cccc3c2CCN(Cc2ccccc2F)C3=O)CC1`?
L major viab: 66*; CHOP inhibitor: 38; Autophagy mod: inactive; bCat nuc transl: -2; MT stabilizer: 2; Dynein cargo inh: -0.56

Results for Cc1cc(N2C(=O)C3C4CC(C(Br)C4Br)C3C2=O)no1 (centres undefined) ?
L major viab: -3; CHOP inhibitor: -2; Autophagy mod: inactive; bCat nuc transl: -1; MT stabilizer: 3; Dynein cargo inh: -0.77

How did O=C(COc1cccc2cccnc12)N/N=C/c1ccccc1O do in these assays?
CHOP inhibitor: 37; bCat nuc transl: 2; Dynein cargo inh: 1.6

Results for CCCc1cc(=O)[nH]c(/N=C(/NC(=O)c2ccccc2)Nc2ccc3c(c2)OCCO3)n1 ?
L major viab: 0; Autophagy mod: inactive; MT stabilizer: 3; Dynein cargo inh: -0.4

Results for COc1cccc(-c2nc(N3CC(C)CC(C)C3)c3ccccc3n2)c1O (centres undefined) ?
L major viab: 12; CHOP inhibitor: 76*; Autophagy mod: inactive; bCat nuc transl: -2; MT stabilizer: 4; Dynein cargo inh: -0.78

What do the screens show for `CN(c1ccc(C(=O)NCCSCc2ccccc2)cc1)S(=O)(=O)c1ccccc1`?
L major viab: 82*; CHOP inhibitor: 25; Autophagy mod: inactive; bCat nuc transl: 0; MT stabilizer: 1; Dynein cargo inh: -0.16

What do the screens show for `Cc1ccc(C(=O)NC(=S)Nc2cc(-c3nc4ccccc4s3)ccc2C)cc1`?
L major viab: -6; CHOP inhibitor: 10; Autophagy mod: inactive; bCat nuc transl: 0; MT stabilizer: 7; Dynein cargo inh: -0.24
